Results on nine molecules are retold here after article PMC5065790 (Bioorganic & medicinal chemistry, 2016).

Experiment [1] has as its target HIV-1 MA-RNA binding (Human immunodeficiency virus type 1 group M subtype B, UniProt P12493). Briefly: Fluorescence polarization. As to conditions: screen of 50,000 compounds. Background: In fluorescence polarisation assays a small probe gives low polarisation when free and higher when bound to something large.
For experiment [2], the target named is HIV-1 MA protein (Human immunodeficiency virus type 1 group M subtype B, UniProt P12493). The experiment in a line: HIV-1 MA crosslinking, dimer/monomer immunoblot. Type of experiment: biochemical. To be noted: 30 µM MA, 50 µM compound. The method, boiled down: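 Purified HIV-1 MA at 30 µM in 25 mM sodium phosphate (pH 7.8) plus 50 mM NaCl, incubated 2 h at 25°C with or without 50 µM test compound. Dimer and monomer bands were then measured, and percentage MA crosslinking was derived from them.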

A short description of experiment [3]: Peptide crosslinking analysis. It counts as biochemical. As to conditions: 0.1 mM peptide, 1 mM compound, 2 h 25°C, reducing SDS-PAGE.
For experiment [4], the system named is HIV-1 PrGag in immature virus particles. Briefly: Virus crosslink analysis, immature HIV-1 particles. It counts as biochemical. To be noted: 1 mM compound, 1 h at 25°C.
The subject of experiment [5] is HIV-1 virus particles. The experiment in a line: Inactivation of luciferase-transducing HIV-1. To be noted: 1 mM, virus treated 1 h at 37°C, HEK293T cells, 48 h. Type of experiment: cell-based.
Experiment [6] concerns HIV-1. As to conditions: ref [21]–[3]; cited from earlier work.
Experiment [7] has as its system HIV-1 virus particles. Briefly: Inactivation of GFP-transducing HIV-1. It counts as cell-based. As to conditions: 1 mM, virus treated 1 h at 37°C, HEK293T cells, 48 h.
The target in experiment [8] is soluble guanylate cyclase. To be noted: read-out: IC50 concentrations; ref [8]–[9]; cited from earlier work.
Experiment [9] relates to leukotriene synthesis. To be noted: read-out: IC50 concentrations; ref [8]–[9]; cited from earlier work.

Consider `O=C1C(Cl)=C(Cl)C(=O)c2ncccc21` [Compound 81047, 6,7-dichloro-5,8-quinolinedione], for which the “inhibition of MA-RNA binding in library screen (in words)” value in experiment [1] is on record as “potently inhibited MA-RNA binding”. Besides, the “MA dimer formation (in words)” value in [2] is recorded as “efficiently formed dimers”. Take `O=C1C=CC(=O)c2cnccc21` [Compound 76882, 5,8-isoquinolinedione]: the “MA dimer formation (in words)” value in [2] is reported as “efficiently formed dimers”. Same read-out and setting: next, `COC1=C(Cl)C(=O)c2ncccc2C1=O` [Compound 81048, 7-chloro-6-methoxy-5,8-quinolinedione]: “significant levels of dimer formation”.

With `O=C1C=CC(=O)N1CCCCCCN1C(=O)C=CC1=O` [BMH, 1,6-bis-maleimidohexane, reference compound], the peptide dimer formation result in experiment [3] is on record as “yielded dimers”. Besides, the “HIV-1 PrGag dimer band” value in experiment [4] is “a dimer band was observed”. In the case of `c1ccc(SSc2ccccn2)nc1` [Aldrithiol-2, 2,2'-dipyridyldisulfide], in experiment [5], the “virus infectivity level after treatment (luciferase, in words)” value is given as “nearly mock-infection levels”. Besides, the “concentrations that inactivate HIV-1” value in experiment [6] was 300 to 1000 µM. For the same molecule, the “virus infection levels (GFP-positive cells, in words)” value in experiment [7] was “dramatically reduced virus infection levels”. With `O=C1C(Cl)=C(Cl)C(=O)c2ccccc21` [Compound 537, 2,3-dichloronaphthoquinone], in experiment [3], the peptide dimer formation entry is given as “yielded dimers”. The “HIV-1 PrGag dimer band” value in [4] is “showed the HIV-1 PrGag dimer band”. Besides, in experiment [2], the “MA dimer formation (in words)” value is listed as “efficiently formed dimers”. `O=C1C=CC(=O)N1CCN1C(=O)C=CC1=O` [BMOE, bis-maleimidoethane]: the peptide dimer formation result in [3] was “yielded dimers”. In the case of `COC1=C(Br)C(=O)c2ncccc2C1=O` [Compound 102729, 7-bromo-6-methoxy-5,8-quinolinedione], the “HIV-1 PrGag dimer band” value in [4] is given as “to lower extents”. Further, the “MA dimer formation (in words)” value in experiment [2] is “significant levels of dimer formation”. Take `O=C1C(Nc2ccccc2)=CC(=O)c2ncccc21` [LY83583, 6-anilino-5,8-quinolinequinone]: the IC50 in experiment [8] and in experiment [9] was 1000 to 2000 nM each time.
